# ChEMBL document CHEMBL3112476, “Inhibition of IκB kinase-β and IκB kinase-α by heterocyclic adamantyl arotinoids” (Bioorg Med Chem, 2014)
# Biological target: T1, Retinoic acid receptor alpha (Homo sapiens) (UniProt P10276)
# T1 sequence (whole entry): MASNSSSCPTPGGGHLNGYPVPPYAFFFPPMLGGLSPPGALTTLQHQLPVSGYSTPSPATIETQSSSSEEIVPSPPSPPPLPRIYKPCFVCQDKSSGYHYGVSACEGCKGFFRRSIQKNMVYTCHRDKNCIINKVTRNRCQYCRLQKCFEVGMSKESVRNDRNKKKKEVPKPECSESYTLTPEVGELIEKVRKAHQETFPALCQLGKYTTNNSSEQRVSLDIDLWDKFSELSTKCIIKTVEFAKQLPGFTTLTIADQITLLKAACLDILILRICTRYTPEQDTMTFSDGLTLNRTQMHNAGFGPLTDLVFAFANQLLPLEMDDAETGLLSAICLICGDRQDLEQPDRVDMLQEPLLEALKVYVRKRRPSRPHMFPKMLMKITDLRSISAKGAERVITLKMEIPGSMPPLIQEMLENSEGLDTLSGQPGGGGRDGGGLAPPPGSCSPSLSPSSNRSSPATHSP
# Assay: Antagonist activity at Gal4-fused RARalpha (unknown origin) transfected in HEK293 cells assessed as ATRA-induced transcriptional activity at 4 uM by luciferase/beta-galactosidase reporter gene assay relative to ATRA-treated control
# Format: cell-based
# Parameters: scale not given: the % may be the effect or the level left
# Details: not given
# In short: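 Same Gal4-RARα HEK-293 UAS-luciferase system, stimulated with 0.1 µM atRA alone or with 4 µM compound (40-fold molar excess); 1 µM UVI2024 served as control antagonist. Background-subtracted luciferase was normalized to β-galactosidase and given as percent of atRA-stimulated cells. Data: 2–3 experiments, triplicate.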
row,Activity,SMILES
1,94.2%,COCCOCOc1ccc(-c2ncc(/C=C/C(=O)O)s2)cc1C12CC3CC(CC(C3)C1)C2
2,61.5%,COCCOCOc1cc(C)c(-c2ccc(/C=C/C(=O)O)cc2Cl)cc1C12CC3CC(CC(C3)C1)C2
3,92.4%,O=C(O)/C=C/c1cnc(-c2ccc(O)c(C34CC5CC(CC(C5)C3)C4)c2)s1
4,89%,COc1nc(/C=C/C(=O)O)cnc1-c1cc(C23CC4CC(CC(C4)C2)C3)c(O)cc1C
5,33.2%,Cc1cc(O)c(C23CC4CC(CC(C4)C2)C3)cc1-c1ncc(-c2ccc(C(=O)O)cc2)s1
6,90%,Cc1cc(O)c(C23CC4CC(CC(C4)C2)C3)cc1-c1ccc2cc(C(=O)O)ccc2c1Cl
7,92.4%,COCCOCOc1ccc(-c2ncc(-c3ccc(C(=O)O)cc3)s2)cc1C12CC3CC(CC(C3)C1)C2
8,82.7%,COCCOCOc1cc(C)c(-c2ccc3cc(C(=O)O)ccc3c2Cl)cc1C12CC3CC(CC(C3)C1)C2
9,99.5%,COCCOCOc1cc(C)c(-c2ncc(/C=C/C(=O)O)nc2OC)cc1C12CC3CC(CC(C3)C1)C2
10,78.7%,COCCOCOc1ccc(-c2ncc(/C=C/C(=O)O)nc2OC)cc1C12CC3CC(CC(C3)C1)C2
11,79.7%,Cc1cc(O)c(C23CC4CC(CC(C4)C2)C3)cc1-c1ccc(CC(=O)O)cc1Cl

# System: Jurkat
# Assay: Induction of apoptosis in human Jurkat cells assessed as activation of DEVDase at 5 uM after 4 hrs by fluorometric assay relative to control
# Format: functional
# Details: not given
# In short: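 Jurkat cells (20,000/well, 0.5% FBS RPMI) were treated 4 h with 5 µM compound and lysed 15 min in PIPES pH 7 buffer with NP-40, cytochalasin B and protease inhibitors. An equal volume of 2× caspase buffer containing 100 µM Ac-DEVD-AFC was added. AFC fluorescence (ex 390/em 510 nm) was read every 2 min for 1 h at 37 °C; the linear slope was taken as activity, expressed as fold over DMSO control. Data: 2 experiments, triplicate.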
row,SMILES,fold change (FC)
1,COCCOCOc1ccc(-c2ncc(/C=C/C(=O)O)s2)cc1C12CC3CC(CC(C3)C1)C2,0.6
2,COCCOCOc1cc(C)c(-c2ccc(/C=C/C(=O)O)cc2Cl)cc1C12CC3CC(CC(C3)C1)C2,1.3
3,O=C(O)/C=C/c1cnc(-c2ccc(O)c(C34CC5CC(CC(C5)C3)C4)c2)s1,0.6
4,COc1nc(/C=C/C(=O)O)cnc1-c1cc(C23CC4CC(CC(C4)C2)C3)c(O)cc1C,2.6
5,Cc1cc(O)c(C23CC4CC(CC(C4)C2)C3)cc1-c1ncc(-c2ccc(C(=O)O)cc2)s1,12.1
6,Cc1cc(O)c(C23CC4CC(CC(C4)C2)C3)cc1-c1ccc2cc(C(=O)O)ccc2c1Cl,55.8
7,COCCOCOc1ccc(-c2ncc(-c3ccc(C(=O)O)cc3)s2)cc1C12CC3CC(CC(C3)C1)C2,9.8
8,COCCOCOc1cc(C)c(-c2ccc3cc(C(=O)O)ccc3c2Cl)cc1C12CC3CC(CC(C3)C1)C2,12.4
9,COCCOCOc1cc(C)c(-c2ncc(/C=C/C(=O)O)nc2OC)cc1C12CC3CC(CC(C3)C1)C2,0.3
10,COCCOCOc1ccc(-c2ncc(/C=C/C(=O)O)nc2OC)cc1C12CC3CC(CC(C3)C1)C2,0.2
11,Cc1cc(O)c(C23CC4CC(CC(C4)C2)C3)cc1-c1ccc(CC(=O)O)cc1Cl,1.8

# Biological target: T2, Inhibitor of nuclear factor kappa-B kinase subunit beta (Homo sapiens) (UniProt O14920)
# T2 sequence (whole entry): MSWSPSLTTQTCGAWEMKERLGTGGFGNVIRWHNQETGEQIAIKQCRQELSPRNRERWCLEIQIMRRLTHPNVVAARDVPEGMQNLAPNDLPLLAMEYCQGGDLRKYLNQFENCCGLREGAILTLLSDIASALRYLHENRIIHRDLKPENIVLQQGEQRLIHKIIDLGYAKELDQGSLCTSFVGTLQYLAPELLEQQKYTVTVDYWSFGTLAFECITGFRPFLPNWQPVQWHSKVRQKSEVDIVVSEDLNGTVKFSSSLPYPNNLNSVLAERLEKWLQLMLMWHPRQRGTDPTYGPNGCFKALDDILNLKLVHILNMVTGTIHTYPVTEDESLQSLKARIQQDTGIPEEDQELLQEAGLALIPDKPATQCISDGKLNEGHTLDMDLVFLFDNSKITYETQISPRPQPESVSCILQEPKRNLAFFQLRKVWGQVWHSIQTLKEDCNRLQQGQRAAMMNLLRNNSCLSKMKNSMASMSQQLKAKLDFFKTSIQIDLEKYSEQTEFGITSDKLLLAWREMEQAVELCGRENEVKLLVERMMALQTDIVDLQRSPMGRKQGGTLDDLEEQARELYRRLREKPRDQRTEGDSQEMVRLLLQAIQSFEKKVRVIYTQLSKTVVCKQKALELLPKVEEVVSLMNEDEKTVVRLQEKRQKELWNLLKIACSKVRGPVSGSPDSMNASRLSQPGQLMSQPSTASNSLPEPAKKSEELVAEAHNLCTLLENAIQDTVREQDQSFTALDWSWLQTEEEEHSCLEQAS
# Assay: Inhibition of recombinant IKKbeta (unknown origin) using ulight-IkappaomegaBalpha as substrate at 20 uM after 1 hr by LANCE ultra TR-FRET assay relative to control
# Details: not given
row,inhibition,SMILES
1,1.9%,COCCOCOc1ccc(-c2ncc(/C=C/C(=O)O)s2)cc1C12CC3CC(CC(C3)C1)C2
2,4.3%,COCCOCOc1cc(C)c(-c2ccc(/C=C/C(=O)O)cc2Cl)cc1C12CC3CC(CC(C3)C1)C2
3,5%,O=C(O)/C=C/c1cnc(-c2ccc(O)c(C34CC5CC(CC(C5)C3)C4)c2)s1
4,7.3%,COc1nc(/C=C/C(=O)O)cnc1-c1cc(C23CC4CC(CC(C4)C2)C3)c(O)cc1C
5,95%,Cc1cc(O)c(C23CC4CC(CC(C4)C2)C3)cc1-c1ncc(-c2ccc(C(=O)O)cc2)s1
6,96.4%,Cc1cc(O)c(C23CC4CC(CC(C4)C2)C3)cc1-c1ccc2cc(C(=O)O)ccc2c1Cl
7,89.3%,COCCOCOc1ccc(-c2ncc(-c3ccc(C(=O)O)cc3)s2)cc1C12CC3CC(CC(C3)C1)C2
8,79.2%,COCCOCOc1cc(C)c(-c2ccc3cc(C(=O)O)ccc3c2Cl)cc1C12CC3CC(CC(C3)C1)C2
9,3.8%,COCCOCOc1cc(C)c(-c2ncc(/C=C/C(=O)O)nc2OC)cc1C12CC3CC(CC(C3)C1)C2
10,1.6%,COCCOCOc1ccc(-c2ncc(/C=C/C(=O)O)nc2OC)cc1C12CC3CC(CC(C3)C1)C2
11,4.9%,Cc1cc(O)c(C23CC4CC(CC(C4)C2)C3)cc1-c1ccc(CC(=O)O)cc1Cl

# Biological target: T3, Inhibitor of nuclear factor kappa-B kinase subunit epsilon (Homo sapiens) (UniProt Q14164)
# T3 sequence (whole entry): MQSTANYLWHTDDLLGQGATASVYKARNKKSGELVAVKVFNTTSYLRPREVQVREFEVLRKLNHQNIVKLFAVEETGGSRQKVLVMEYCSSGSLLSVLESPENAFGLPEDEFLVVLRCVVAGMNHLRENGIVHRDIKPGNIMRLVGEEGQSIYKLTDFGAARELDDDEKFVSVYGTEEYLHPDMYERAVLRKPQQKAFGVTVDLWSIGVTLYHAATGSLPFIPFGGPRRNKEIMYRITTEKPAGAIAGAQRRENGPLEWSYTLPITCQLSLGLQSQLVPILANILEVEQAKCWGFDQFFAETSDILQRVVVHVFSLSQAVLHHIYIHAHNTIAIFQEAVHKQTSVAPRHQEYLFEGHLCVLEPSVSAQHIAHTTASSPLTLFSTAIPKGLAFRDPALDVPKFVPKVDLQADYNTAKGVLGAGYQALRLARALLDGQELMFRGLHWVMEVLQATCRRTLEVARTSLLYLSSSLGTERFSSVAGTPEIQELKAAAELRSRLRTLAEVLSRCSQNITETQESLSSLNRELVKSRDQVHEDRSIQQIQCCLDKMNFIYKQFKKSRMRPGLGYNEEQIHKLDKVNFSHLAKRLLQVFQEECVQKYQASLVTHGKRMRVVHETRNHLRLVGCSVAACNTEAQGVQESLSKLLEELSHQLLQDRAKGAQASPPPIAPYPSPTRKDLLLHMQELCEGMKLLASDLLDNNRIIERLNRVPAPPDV
# Assay: Inhibition of recombinant IKKepsilon (unknown origin) using ulight-rpS6 as substrate at 20 uM after 2 hrs by LANCE ultra TR-FRET assay relative to control
# Details: not given
row,inhibition,SMILES
1,14.3%,COCCOCOc1ccc(-c2ncc(/C=C/C(=O)O)s2)cc1C12CC3CC(CC(C3)C1)C2
2,2.9%,COCCOCOc1cc(C)c(-c2ccc(/C=C/C(=O)O)cc2Cl)cc1C12CC3CC(CC(C3)C1)C2
3,0%,O=C(O)/C=C/c1cnc(-c2ccc(O)c(C34CC5CC(CC(C5)C3)C4)c2)s1
4,6.7%,COc1nc(/C=C/C(=O)O)cnc1-c1cc(C23CC4CC(CC(C4)C2)C3)c(O)cc1C
5,0%,Cc1cc(O)c(C23CC4CC(CC(C4)C2)C3)cc1-c1ncc(-c2ccc(C(=O)O)cc2)s1
6,41.5%,Cc1cc(O)c(C23CC4CC(CC(C4)C2)C3)cc1-c1ccc2cc(C(=O)O)ccc2c1Cl
7,25.3%,COCCOCOc1ccc(-c2ncc(-c3ccc(C(=O)O)cc3)s2)cc1C12CC3CC(CC(C3)C1)C2
8,13.7%,COCCOCOc1cc(C)c(-c2ccc3cc(C(=O)O)ccc3c2Cl)cc1C12CC3CC(CC(C3)C1)C2
9,5.9%,COCCOCOc1cc(C)c(-c2ncc(/C=C/C(=O)O)nc2OC)cc1C12CC3CC(CC(C3)C1)C2
10,9.4%,COCCOCOc1ccc(-c2ncc(/C=C/C(=O)O)nc2OC)cc1C12CC3CC(CC(C3)C1)C2
11,8.5%,Cc1cc(O)c(C23CC4CC(CC(C4)C2)C3)cc1-c1ccc(CC(=O)O)cc1Cl

# System: not listed separately
# Assay: Cytotoxicity against human Jurkat T cells assessed as cell viability at 4 uM after 24 hrs by CellTiter-Glo assay relative to control
# Format: functional
# Details: read-out: Activity
# In short: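 Jurkat cells in 0.5% FBS RPMI were exposed to 4 µM compound or 0.1% DMSO for 24 h. Viability was read as ATP by CellTiter-Glo luminescence and expressed as percent of solvent control; below 60% counted as cell killing. Data: three experiments, triplicate.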
row,SMILES,viability at 4 µM
1,COCCOCOc1ccc(-c2ncc(/C=C/C(=O)O)s2)cc1C12CC3CC(CC(C3)C1)C2,103%
2,COCCOCOc1cc(C)c(-c2ccc(/C=C/C(=O)O)cc2Cl)cc1C12CC3CC(CC(C3)C1)C2,83.7%
3,O=C(O)/C=C/c1cnc(-c2ccc(O)c(C34CC5CC(CC(C5)C3)C4)c2)s1,92.9%
4,COc1nc(/C=C/C(=O)O)cnc1-c1cc(C23CC4CC(CC(C4)C2)C3)c(O)cc1C,70.9%
5,Cc1cc(O)c(C23CC4CC(CC(C4)C2)C3)cc1-c1ncc(-c2ccc(C(=O)O)cc2)s1,39%
6,Cc1cc(O)c(C23CC4CC(CC(C4)C2)C3)cc1-c1ccc2cc(C(=O)O)ccc2c1Cl,7.7%
7,COCCOCOc1ccc(-c2ncc(-c3ccc(C(=O)O)cc3)s2)cc1C12CC3CC(CC(C3)C1)C2,74.5%
8,COCCOCOc1cc(C)c(-c2ccc3cc(C(=O)O)ccc3c2Cl)cc1C12CC3CC(CC(C3)C1)C2,33.1%
9,COCCOCOc1cc(C)c(-c2ncc(/C=C/C(=O)O)nc2OC)cc1C12CC3CC(CC(C3)C1)C2,96.5%
10,COCCOCOc1ccc(-c2ncc(/C=C/C(=O)O)nc2OC)cc1C12CC3CC(CC(C3)C1)C2,94.9%
11,Cc1cc(O)c(C23CC4CC(CC(C4)C2)C3)cc1-c1ccc(CC(=O)O)cc1Cl,45.8%
